Calls of active or inactive are those of the source.
Tests used:
[1] = biological target: T1, Geranylgeranyl pyrophosphate synthase (Homo sapiens) (UniProt O95749); experiment: Inhibition of GGDPS (unknown origin) using uRAP1a as substrate in RPMI-8226 cells by measuring lowest effective concentration by measuring unmodified Rap1a by immunoblot based ELISA analysis; format: cell-based
T1 sequence (whole entry): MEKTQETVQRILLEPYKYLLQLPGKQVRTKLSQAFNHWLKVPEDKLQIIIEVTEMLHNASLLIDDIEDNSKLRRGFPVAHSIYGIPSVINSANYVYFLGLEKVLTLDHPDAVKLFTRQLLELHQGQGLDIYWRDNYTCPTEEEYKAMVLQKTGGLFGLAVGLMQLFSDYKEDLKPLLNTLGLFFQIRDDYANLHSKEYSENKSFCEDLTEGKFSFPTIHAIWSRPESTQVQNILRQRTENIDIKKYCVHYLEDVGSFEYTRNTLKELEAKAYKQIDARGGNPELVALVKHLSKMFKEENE
Procedure, shortened: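 Lowest effective concentration in RPMI-8226 cells after 48 h exposure. It is defined as the lowest level giving both a visible unprenylated Rap1a band on immunoblot (β-tubulin loading control) and a statistically significant rise (p<0.05, t-test vs untreated cells) in intracellular lambda light chain by ELISA. Based on n=3 independent experiments.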

[2] = biological target: T2, Geranylgeranyl pyrophosphate synthase (Homo sapiens, UniProt O95749); experiment: Inhibition of GGDPS (unknown origin) using recombinant enzyme by enzyme assay
T2 sequence (O95749 whole entry): T1 sequence (whole entry)

[3] = biological target: T1, Geranylgeranyl pyrophosphate synthase (Homo sapiens); experiment: Inhibition of GGDPS (unknown origin) using uRAP1a as substrate in RPMI-8226 cells assessed as disruption of geranylgeranylation by measuring unmodified Rap1a at 10 uM incubated for 48 hrs by immunoblot analysis; format: cell-based
Procedure, shortened: (§1)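 RPMI-8226 myeloma cells exposed 48 h to varying test concentrations, with lovastatin (10 μM) as positive control. Lysates were immunoblotted with an antibody that recognises only unprenylated Rap1a, with β-tubulin as loading control. Gels are representative of three independent studies.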

[4] = biological target: T1, Geranylgeranyl pyrophosphate synthase (Homo sapiens); experiment: Inhibition of GGDPS (unknown origin) using uRAP1a as substrate in RPMI-8226 cells assessed as disruption of geranylgeranylation by measuring unmodified Rap1a at […] incubated for 48 hrs by immunoblot analysis; format: cell-based; settings: dose 0.25 µM
[5] = biological target: T1, Geranylgeranyl pyrophosphate synthase (Homo sapiens); experiment: Inhibition of GGDPS (unknown origin) using uRAP1a as substrate in RPMI-8226 cells assessed as disruption of geranylgeranylation by measuring unmodified Rap1a at 0.5 uM incubated for 48 hrs by immunoblot analysis; format: cell-based; procedure, shortened: as §1

| SMILES | MEC [1] [µM] | IC50 [2] [nM] | inhibition [3] | inhibition [4] | inhibition [5] |
| --- | --- | --- | --- | --- | --- |
| CC(C)=CCC/C(C)=C\CCn1cc(CC(N)(P(=O)(O)O)P(=O)(O)O)nn1 | 0.25 | 49.4 | – | – | – |
| CC(C)=CCC/C(C)=C/Cn1cc(CC(N)(P(=O)(O)O)P(=O)(O)O)nn1 | – | > 100000 | inactive | – | – |
| CC(C)=CCC/C(C)=C/CCn1cc(CC(N)(P(=O)(O)O)P(=O)(O)O)nn1 | 1 | 52.1 | – | – | – |
| CC(C)=CCC/C(C)=C\Cn1cc(CC(N)(P(=O)(O)O)P(=O)(O)O)nn1 | 0.25 | 270 | – | Active | – |
| CC(C)=CCC/C(C)=C/CCn1cc(CC(P(=O)(O)O)P(=O)(O)O)nn1 | 0.03 | – | – | – | – |
| CC(C)=CCCC(C)=CCn1cc(CC(N)(P(=O)(O)O)P(=O)(O)O)nn1 | 0.5 | 3760 | – | – | Active |

Reference: ChEMBL document CHEMBL5579803, “α-Amino bisphosphonate triazoles serve as GGDPS inhibitors” (Bioorg Med Chem Lett, 2024)
